ChEMBL document CHEMBL1144013, “Indol-3-yl-tetramethylcyclopropyl ketones: effects of indole ring substitution on CB2 cannabinoid receptor activity” (J Med Chem, 2008)
The source made the active and inactive calls. The rule behind the calls is not given here.

Key:
[1] = biological target: T1, Cannabinoid receptor 2 (Homo sapiens, UniProt P34972); experiment: Displacement of [3H]CP-55940 from human recombinant CB2 receptor expressed in HEK cells; assay type: cell-based, HEK293
[2] = biological target: Cannabinoid receptor 1 (Homo sapiens, UniProt P21554); experiment: Displacement of [3H]CP-55940 from human recombinant CB1 receptor expressed in HEK cells; assay type: cell-based, HEK293
Cannabinoid receptor 1, sequence (P21554 whole entry): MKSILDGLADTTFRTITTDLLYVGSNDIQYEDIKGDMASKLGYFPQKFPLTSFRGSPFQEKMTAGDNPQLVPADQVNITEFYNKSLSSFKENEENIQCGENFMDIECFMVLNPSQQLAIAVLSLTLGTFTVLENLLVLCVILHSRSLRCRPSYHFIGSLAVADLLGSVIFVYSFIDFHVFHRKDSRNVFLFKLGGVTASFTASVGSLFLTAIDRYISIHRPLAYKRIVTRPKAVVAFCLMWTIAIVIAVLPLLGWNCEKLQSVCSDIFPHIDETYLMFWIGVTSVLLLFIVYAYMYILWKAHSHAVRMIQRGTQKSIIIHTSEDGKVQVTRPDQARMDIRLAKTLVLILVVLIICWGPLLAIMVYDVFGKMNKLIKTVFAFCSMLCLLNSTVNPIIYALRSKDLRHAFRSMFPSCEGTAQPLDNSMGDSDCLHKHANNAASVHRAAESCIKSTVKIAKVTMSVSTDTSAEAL

[3] = species on record: Homo sapiens; experiment: Selectivity for human recombinant CB2 receptor over human recombinant CB1 receptor
How it was run: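 Ki ratio from [3H]CP-55940 (0.5 nM) competition binding: human CB1 membranes from stably expressing […] cells versus human CB2 membranes from stably expressing HEK cells. Tris-HCl pH 7.4 buffer with EDTA, MgCl2, BSA; 90 min at 30 °C; filtration counting; nonspecific with 10 µM unlabeled ligand; ≥3 experiments in duplicate.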

[4] = biological target: T1, Cannabinoid receptor 2; experiment: Agonist activity at human recombinant CB2 receptor expressed in HEK cells assessed as calcium mobilization by FLIPR; assay type: functional, cell-based, HEK293
How it was run: (§1)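 HEK cells stably coexpressing human CB2 and chimeric Gαq/o5 protein, seeded 75,000/well one day before; no-wash calcium dye.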

[5] = biological target: T1, Cannabinoid receptor 2; experiment: Agonist activity at human recombinant CB2 receptor expressed in HEK cells assessed as calcium mobilization by FLIPR relative to CP-55940; assay type: functional, cell-based; conditions: HEK293; how it was run: as §1
[6] = species on record: Rattus norvegicus; experiment: Antiinflammatory activity against rat CFA-induced chronic inflammatory thermal hyperalgesia model assessed as effect on paw withdrawal latency; assay type: functional, organism-based
How it was run: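 Rats given 150 µL of 50% CFA in PBS into right hind plantar paw; thermal hyperalgesia tested 48 h later. Compound in 5% DMSO/95% PEG; PWL read 30 min post dose in ipsilateral and contralateral paws, 3 trials ~5 min apart, mean of two shortest latencies. n = 6 per dose; compared against vehicle. Antagonist pretreatment group included.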

T1 sequence (P34972 whole entry): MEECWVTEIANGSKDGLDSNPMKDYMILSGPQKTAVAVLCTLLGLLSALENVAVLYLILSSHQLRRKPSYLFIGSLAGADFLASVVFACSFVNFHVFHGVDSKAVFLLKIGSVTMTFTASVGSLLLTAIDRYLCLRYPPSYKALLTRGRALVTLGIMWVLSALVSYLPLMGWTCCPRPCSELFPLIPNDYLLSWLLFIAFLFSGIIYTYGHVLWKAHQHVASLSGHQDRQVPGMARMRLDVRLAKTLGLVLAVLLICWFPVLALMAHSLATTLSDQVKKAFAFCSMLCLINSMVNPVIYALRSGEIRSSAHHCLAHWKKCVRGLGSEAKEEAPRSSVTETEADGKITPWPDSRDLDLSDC

Row | SMILES | Ki ([1]; read-out: Ki) [nM] | Ki ([2]; read-out: Ki) [nM] | Ratio Ki [3] | EC50 [4] [nM] | Activity [5] [%] | Ki ([2]; hek293, read-out: Ki) [nM] | Ki ([2]; read-out: Log Ki (converted)) [nM] | Activity [6] | Ki ([1]; hek293, read-out: Ki) [nM] | Ki ([1]; read-out: Log Ki (converted)) [nM]
1 | CC1(C)C(C(=O)c2cn(CCN3CCOCC3)c3cc(O)ccc23)C1(C)C | 109 | > 10000 | > 92 | 186 | 62 | – | – | – | – | –
2 | COc1ccc2c(c1)c(C(=O)C1C(C)(C)C1(C)C)cn2CC1CCOCC1 | 4.6 | 282 | 61 | 61 | 35 | – | – | – | – | –
3 | CC1(C)C(C(=O)c2cn(CCN3CCOCC3)c3cccc(NS(C)(=O)=O)c23)C1(C)C | > 1000 | – | – | > 10000 | – | – | – | – | – | –
4 | CC1(C)C(C(=O)c2cn(CC3CCOCC3)c3ccc(N)cc23)C1(C)C | 9.3 | – | 108 | 10 | 80 | > 1000 | > 1000 | – | – | –
5 | COCc1ccc2c(c1)c(C(=O)C1C(C)(C)C1(C)C)cn2CC1CCOCC1 | 26 | – | – | 41 | 50 | – | – | – | – | –
6 | CC1(C)C(C(=O)c2cn(CC3CCOCC3)c3cc(CN)ccc23)C1(C)C | 62 | > 1000 | > 16 | > 10000 | – | – | – | – | – | –
7 | CC1(C)C(C(=O)c2cn(CC3CCOCC3)c3cc(Br)ccc23)C1(C)C | 0.65 | – | – | > 10000 | – | – | – | – | – | –
8 | CC1(C)C(C(=O)c2cn(CC3CCOCC3)c3cc4c(cc23)OCO4)C1(C)C | 1 | – | – | 18 | 62 | – | – | – | – | –
9 | CC1(C)C(C(=O)c2cn(CC3CCOCC3)c3ccc(-c4ccccc4)cc23)C1(C)C | 58 | – | – | > 10000 | – | – | – | – | – | –
10 | COC(=O)c1ccc2c(C(=O)C3C(C)(C)C3(C)C)cn(CC3CCOCC3)c2c1 | 1.4 | – | – | > 10000 | – | – | – | – | – | –
11 | CC1(C)C(C(=O)c2cn(CC3CCOCC3)c3cc(-c4ccccc4)ccc23)C1(C)C | 0.41 | 228 | 556 | > 10000 | – | – | – | inactive | – | –
12 | CC(=O)Nc1cccc2c1c(C(=O)C1C(C)(C)C1(C)C)cn2CCN1CCOCC1 | > 1000 | > 2200 | – | > 10000 | – | – | > 2190 | – | – | –
13 | CC1(C)C(C(=O)c2cn(CCN3CCOCC3)c3cccc(N)c23)C1(C)C | 32 | > 3500 | > 109 | 50 | 41 | – | > 3470 | – | – | –
14 | CC1(C)C(C(=O)c2cn(CC3CCOCC3)c3ccc(F)cc23)C1(C)C | 1.6 | 1210 | 756 | 22 | 88 | – | – | – | – | –
15 | Cc1c(C(=O)C2C(C)(C)C2(C)C)c2ccccc2n1CCN1CCOCC1 | 27 | > 10000 | > 370 | 227 | 60 | – | – | – | – | –
16 | CC1(C)C(C(=O)c2cn(CC3CCOCC3)c3cccc(O)c23)C1(C)C | 3.9 | – | – | 64 | 94 | – | – | Dose-dependent effect | – | –
17 | CC1(C)C(C(=O)c2cn(CC3CCOCC3)c3ccc(OCCCCO)cc23)C1(C)C | 260 | > 10000 | > 38 | > 10000 | – | – | – | – | – | –
18 | CC1(C)C(C(=O)c2cn(CC3CCOCC3)c3cc(O)ccc23)C1(C)C | 8.5 | > 3000 | > 353 | 15 | 107 | – | > 3020 | – | – | –
19 | CC1(C)C(C(=O)c2cn(CC3CCOCC3)c3cc(C#N)ccc23)C1(C)C | 5 | – | – | 45 | 67 | – | – | – | – | –
20 | Cc1ccc2c(C(=O)C3C(C)(C)C3(C)C)cn(CC3CCOCC3)c2c1 | 0.15 | – | – | > 10000 | – | – | – | – | – | –
21 | CC1(C)C(C(=O)c2cn(CC3CCOCC3)c3ccc(OCCCCBr)cc23)C1(C)C | 72 | > 10000 | > 139 | > 10000 | – | – | – | – | – | –
22 | CC1(C)C(C(=O)c2cn(CC3CCOCC3)c3cc(C(F)(F)F)ccc23)C1(C)C | 3.5 | 70 | 20 | > 10000 | – | – | – | – | – | –
23 | CC1(C)C(C(=O)c2cn(CCN3CCOCC3)c3cc(OCc4ccccc4)ccc23)C1(C)C | 2.9 | – | – | > 10000 | – | – | – | – | – | –
24 | CC1(C)C(C(=O)c2cn(CC3CCOCC3)c3c(OCc4ccccc4)cccc23)C1(C)C | 3.1 | 1100 | 353 | > 10000 | – | – | – | – | – | –
25 | COc1cccc2c1c(C(=O)C1C(C)(C)C1(C)C)cn2CC1CCOCC1 | 3.3 | 1090 | 330 | 81 | 37 | – | – | – | – | –
26 | COc1cc2c(cc1O)c(C(=O)C1C(C)(C)C1(C)C)cn2CC1CCOCC1 | 0.7 | – | – | > 10000 | – | – | – | – | – | –
27 | CC1(C)C(C(=O)c2cn(CC3CCOCC3)c3c(F)c(F)c(F)c(F)c23)C1(C)C | 5 | 66 | 13 | 37 | 88 | – | – | – | – | –

Row | SMILES | Ki ([1]; read-out: Ki) [nM] | Ki ([2]; read-out: Ki) [nM] | Ratio Ki [3] | EC50 [4] [nM] | Activity [5] [%] | Ki ([2]; hek293, read-out: Ki) [nM] | Ki ([2]; read-out: Log Ki (converted)) [nM] | Activity [6] | Ki ([1]; hek293, read-out: Ki) [nM] | Ki ([1]; read-out: Log Ki (converted)) [nM]
28 | COc1ccc2c(c1)c(C(=O)C1C(C)(C)C1(C)C)cn2CCN1CCOCC1 | 237 | > 3500 | > 15 | > 10000 | – | – | > 3470 | – | – | –
29 | CC1(C)C(C(=O)c2cn(CCN3CCOCC3)c3ccccc23)C1(C)C | 4.4 | – | – | 14 | 71 | – | – | Active | – | –
30 | COc1cccc2c(C(=O)C3C(C)(C)C3(C)C)cn(CC3CCOCC3)c12 | 0.12 | – | – | > 10000 | – | – | – | – | – | –
31 | CC1(C)C(C(=O)c2cn(CC3CCOCC3)c3ccc(Cl)cc23)C1(C)C | 3 | 512 | 171 | 92 | 69 | – | – | – | – | –
32 | CC1(C)C(C(=O)c2cn(CC3CCOCC3)c3cc(S(C)(=O)=O)ccc23)C1(C)C | 3 | 1270 | 423 | > 10000 | – | – | – | – | – | –
33 | CC1(C)C(C(=O)c2cn(CCN3CCOCC3)c3cccc([N+](=O)[O-])c23)C1(C)C | 297 | > 10000 | > 34 | > 10000 | – | – | – | – | – | –
34 | CC1(C)C(C(=O)c2cn(CCN3CCOCC3)c3ccc(OCc4ccccc4)cc23)C1(C)C | – | > 10000 | – | > 10000 | – | – | – | – | > 1000 | > 1000
35 | COc1ccc2c(C(=O)C3C(C)(C)C3(C)C)cn(CCN3CCOCC3)c2c1 | – | – | – | > 10000 | – | – | – | – | – | 1.58
36 | COC(=O)c1ccc2c(c1)c(C(=O)C1C(C)(C)C1(C)C)cn2CC1CCOCC1 | 238 | > 10000 | > 42 | > 10000 | – | – | – | – | – | –
37 | COc1cc2c(cc1OCc1ccccc1)c(C(=O)C1C(C)(C)C1(C)C)cn2CC1CCOCC1 | 1.8 | – | – | > 10000 | – | – | – | – | – | –
38 | CC1(C)C(C(=O)c2cn(CC3CCOCC3)c3cc(O)c(O)cc23)C1(C)C | 21 | – | – | 21 | 106 | – | – | – | – | –
39 | CC1(C)C(C(=O)c2cn(CC3CCOCC3)c3ccc(O)cc23)C1(C)C | 1.9 | – | – | 7 | 78 | – | – | – | – | –
40 | CC1(C)C(C(=O)c2cn(CC3CCOCC3)c3ccc(CN)cc23)C1(C)C | > 1000 | > 10000 | – | > 10000 | – | – | – | – | – | –
41 | CC1(C)C(C(=O)c2cn(CCN3CCOCC3)c3ccc(O)cc23)C1(C)C | 92 | > 10000 | > 109 | > 10000 | – | – | – | – | – | –
42 | CN1CCCCC1Cn1cc(C(=O)c2cc([N+](=O)[O-])ccc2I)c2ccccc21 (stereo not given) | 11.5 | 1270 | 110 | > 10000 | – | – | – | – | – | –
43 | CC1(C)C(C(=O)c2cn(CC3CCOCC3)c3c(O)cccc23)C1(C)C | 3.2 | – | – | > 10000 | – | – | – | – | – | –
44 | CCCn1c(C)c(C(=O)c2cccc3ccccc23)c2ccccc21 | – | – | – | – | 75 | – | – | – | – | –
45 | CC1(C)C(C(=O)c2cn(CC3CCOCC3)c3ccccc23)C1(C)C | 0.21 | – | – | 7 | 133 | – | – | – | – | –
46 | CC1(C)C(C(=O)c2cn(CC3CCOCC3)c3cc(OCc4ccccc4)ccc23)C1(C)C | 0.88 | – | – | 135 | 45 | – | – | – | – | –
47 | CC1(C)C(C(=O)c2cn(CC3CCOCC3)c3cc(Cl)ccc23)C1(C)C | 2.5 | – | – | 10 | 60 | – | – | – | – | –
48 | CC1(C)C(C(=O)c2cn(CC3CCOCC3)c3ccc(CO)cc23)C1(C)C | 113 | > 10000 | > 88 | 73 | 53 | – | – | – | – | –
49 | CC1(C)C(C(=O)c2cn(CC3CCOCC3)c3ccc(Br)cc23)C1(C)C | 6.6 | 1930 | 292 | 280 | 54 | – | – | – | – | –
50 | CC1(C)C(C(=O)c2cn(CC3CCOCC3)c3ccc(OCc4ccccc4)cc23)C1(C)C | 1.3 | 238 | 183 | > 10000 | – | – | – | – | – | –
51 | COc1ccc2c(C(=O)C3C(C)(C)C3(C)C)cn(CC3CCOCC3)c2c1 | 0.51 | 40 | 78 | > 10000 | – | – | – | – | – | –
52 | CC1(C)C(C(=O)c2cn(CC3CCOCC3)c3ccc(C#N)cc23)C1(C)C | 30 | – | – | 226 | 65 | – | – | – | – | –
53 | CC1(C)C(C(=O)c2cn(CC3CCOCC3)c3cccc(OCc4ccccc4)c23)C1(C)C | 9.3 | > 10000 | > 1080 | 383 | 45 | – | – | – | – | –
